# TRPC4 inh: inhibitors of mouse TRPC4 channel, primary screen, Fluo4 calcium, HEK293 TRPC4beta/mu-opioid cells. Short transient receptor potential channel 4 (Mus musculus), Q9QUQ5. DAMGO-evoked Fluo4 calcium flux; stronger effect = lower value. 0.39% of 300,000 active. B-score at 10 µM. AID 2247, 2010;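 active = B-score over 3 SD under the library average, no early fluorescence shift, positive overall ratio signal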
# Target sequence (Q9QUQ5 whole entry, looked up): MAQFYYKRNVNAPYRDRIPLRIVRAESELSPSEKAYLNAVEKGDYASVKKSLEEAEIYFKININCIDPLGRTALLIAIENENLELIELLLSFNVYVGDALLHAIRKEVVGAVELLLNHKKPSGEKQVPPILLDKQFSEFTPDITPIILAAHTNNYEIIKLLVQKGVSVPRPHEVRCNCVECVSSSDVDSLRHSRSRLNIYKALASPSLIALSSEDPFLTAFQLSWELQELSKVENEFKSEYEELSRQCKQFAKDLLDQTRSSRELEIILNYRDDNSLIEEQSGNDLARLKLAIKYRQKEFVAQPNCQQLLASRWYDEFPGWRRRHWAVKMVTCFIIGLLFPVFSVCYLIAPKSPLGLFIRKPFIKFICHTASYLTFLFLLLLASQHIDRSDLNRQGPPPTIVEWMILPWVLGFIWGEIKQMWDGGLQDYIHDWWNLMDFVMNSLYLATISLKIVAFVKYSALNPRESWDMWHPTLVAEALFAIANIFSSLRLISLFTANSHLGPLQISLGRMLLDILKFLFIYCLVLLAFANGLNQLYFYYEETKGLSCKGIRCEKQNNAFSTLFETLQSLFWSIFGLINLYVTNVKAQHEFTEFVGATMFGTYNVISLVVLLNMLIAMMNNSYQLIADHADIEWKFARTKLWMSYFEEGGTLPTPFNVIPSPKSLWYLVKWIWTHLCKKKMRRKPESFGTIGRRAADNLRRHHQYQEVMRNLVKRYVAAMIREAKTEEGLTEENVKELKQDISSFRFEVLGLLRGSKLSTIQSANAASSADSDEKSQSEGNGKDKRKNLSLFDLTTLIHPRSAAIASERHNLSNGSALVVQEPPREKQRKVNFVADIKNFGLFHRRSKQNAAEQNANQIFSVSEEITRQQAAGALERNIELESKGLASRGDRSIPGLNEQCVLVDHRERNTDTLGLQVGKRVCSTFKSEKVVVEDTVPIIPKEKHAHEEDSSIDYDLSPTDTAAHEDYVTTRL
#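 Test system – stable TRPC4beta/mu-opioid receptor HEK293 cells · Probe or stimulus – DAMGO, a submaximal dose followed by a maximal one · Dosing – one concentration per compound · Signal – Fluo4 calcium fluorescence by kinetic imaging, 5 s 1 Hz baseline · Evaluation – per-well B score of integrated baseline-normalized Fluo4 ratio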
# TRPC6 activator: mouse TRPC6 channel activators, primary screen, cell-based, HEK293, membrane potential dye. HEK293-TRPC6 membrane potential dye fluorescence; stronger effect = higher value. B-score at 10 µM. 0.13% of 310,000 active;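 active = B-score of the integrated fluorescence ratio above library mean plus 3 SD, and starting fluorescence ratio within library mean plus 5 SD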;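 also: higher score means more depolarization so channel activation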
# TRPC6 inh: mouse TRPC6 channel inhibitors, primary screen, cell-based, HEK293, membrane potential dye; B-score at 10 µM; ACh-evoked depolarization; stronger effect = lower value; 1.1% of 310,000 active;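 active = B-score under library mean minus 3 SD, initial fluorescence not abnormally high, positive integrated signal ratio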;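 also: B-score derived from integrated fluorescence ratio over the kinetic read; more negative B-score means stronger inhibition of depolarization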
# TRPC4 PAM: positive allosteric modulators of TRPC4, primary screen, cell-based, mouse TRPC4beta, HEK293 mu-opioid, Fluo-4 calcium. Short transient receptor potential channel 4 (Mus musculus), Q9QUQ5. DAMGO EC20, Fluo-4 Ca2+ flux; stronger effect = higher value. B-score at 10 µM. 0.42% of 310,000 active;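 active = B-score of calcium response area above 5 SD of library B-scores, with initial fluorescence ratio within 5 SD of library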;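 also: B-score of integrated fluorescence ratio over time as area under calcium response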
# TRPC4 agonist: activators of mouse TRPC4 channel, primary screen, Fluo4 calcium, HEK293 TRPC4beta/mu-opioid cells | Short transient receptor potential channel 4 (Mus musculus), Q9QUQ5 | Fluo4 calcium fluorescence; stronger effect = higher value | B-score at 10 µM | 0.49% of 310,000 active;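 active = B-score above 5 SD of library B-scores, and initial fluorescence ratio not above library mean plus 5 SD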;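 also: positive B-score marks a calcium rise read as TRPC4 activation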
#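 System: HEK293 cells stably co-expressing mouse TRPC4beta and mu-opioid receptor; Schedule: Fluo4 dye loading 45 min at room temperature, 110 s recording; Detection: Fluo4 fluorescence, kinetic; Evaluation: B-scored integrated calcium fluorescence ratio; Controls: buffer (low) and maximal DAMGO (high).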
# * = called active by the depositor; i = inactive. Most compounds without a hit are left out; they make up all but 2.3% or so of the library.
SMILES,TRPC4 inh,TRPC6 activator,TRPC6 inh,TRPC4 PAM,TRPC4 agonist
Cn1c(O)c(C=NCCCN2CCCC2=O)c(=O)n(C)c1=O,i,i,i,i,i
CC(Cc1ccccc1)NC(=O)CCCCC(=O)NC(C)Cc1ccccc1 (centres undefined),i,i,i,i,i
CC/C(=N\Nc1ccccc1)c1c(O)n(C)c(=O)n(C)c1=O,-6*,i,i,13*,i
O=C(O)Cc1cnc[nH]1,i,i,i,i,i
COc1ccc(C(CNC(=O)c2ccc3c(c2)CCC3)N(C)C)cc1 (centres undefined),i,i,i,i,209*
CC/C(=N\Nc1ccccc1)c1c(O)n(-c2ccccc2)c(=O)[nH]c1=O,i,i,i,i,i
CCOC(=O)C1CCN(/C=C2/C(=O)NC(=O)N(c3cccc(C)c3C)C2=O)CC1,i,i,i,i,i
C=C1C(O)(c2ccccc2)C2CC[N+]1(C)CC2 (centres undefined),i,i,i,i,i
CC(NCc1cccc(Cl)c1Cl)C(O)c1ccccc1 (centres undefined),i,i,i,i,i
O=C(c1cccc2ccccc12)C1CCCN(C2CCC2)C1 (centres undefined),i,i,i,10*,i
C=Cn1ccnc1P(O)(=S)c1nc(C)c(CCOC(C)=O)s1 (centres undefined),i,i,i,i,i
Cc1ccc(C)c(NC(=S)NCCc2cnc[nH]2)c1,i,i,i,i,142*
COc1ccc2c(CCN)c[nH]c2c1,i,i,i,i,81*
c1ccc2nc(OCCN3CC3)ccc2c1,i,i,i,18*,i
CC(=NCc1ccco1)c1c(O)n(Cc2ccccc2)c(=O)[nH]c1=O,i,i,i,i,i
Cc1ccc(OCC(=O)N2CCN(C3CCC(c4ccccc4)CC3)CC2)cc1 (centres undefined),i,i,i,i,i
O=C1C2CCCN2C(c2ccccc2)N1c1ccccn1 (centres undefined),i,i,i,i,i
CN1CCN(CC#CCOc2ccc(Cl)cc2)CC1,i,i,i,i,i
COc1ccc(C)cc1NC1=NC(C)(C)CS1,-6*,i,i,i,i
COc1ccc(Cl)cc1C(=O)C1CCCN(CCO)C1 (centres undefined),i,i,i,i,70*
CN1CCN(Cc2cc(C(C)(C)C)c(O)c(C(C)(C)C)c2)CC1,i,i,i,11*,i
CN[C@H]1C[C@H]2O[C@@](C)([C@H]1OC)n1c3ccccc3c3c4c(c5c6ccccc6n2c5c31)C(=O)NC4,i,i,-5.8*,27*,i
COc1cc2c(cc1O)CC1c3c(cc(O)c(OC)c3-2)CCN1C (centres undefined),i,i,i,i,i
Clc1ccc(N2CCNCC2)nn1,i,i,i,22*,i
CC(O)CNc1ccc([N+](=O)[O-])c2cccnc12 (centres undefined),i,i,i,i,i
Clc1ccc2c(c1)C(c1ccccc1Cl)=NCc1nnc(N3CCN(CCOc4ccccc4)CC3)n1-2,i,i,i,29*,i
CC(C)Oc1cc(-n2c(=S)[nH]c3ccccc3c2=O)c(Cl)cc1Cl,i,i,i,12*,i
